Experiments:
[1] = melting temperature; fluorescence melt of hairpins on a sequencing array, two-state fit, raised by 9.35 °C to match UV melts; conditions: sodium 0.088 M
Method in brief: (§1)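 Folding enthalpy and melting temperature were estimated with bootstrapped two-state fits and combined across four replicates by inverse-variance weighting, with fitted temperatures raised by 9.35 °C to match UV melts. The data were Cy3 fluorescence of library hairpins, with annealed Cy3 and quencher oligos, on a sequenced MiSeq flow cell in 50 mM Na-HEPES pH 8.0, 25 mM NaCl, imaged in 2.5 °C steps up to 60 °C and normalised to pre-quench Cy3 and control constructs.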

[2] = folding enthalpy; higher = less favourable; fluorescence melt of hairpins on a sequencing array, two-state fit; conditions: sodium 0.088 M
Method in brief: as §1

Sequence	Tm [1]	folding enthalpy [2]
GATCTCTGGTGAGATC ((((((....))))))	52.4 °C	-34.1 kcal/mol
GTATGGGGAAACTCGTAC (((.(.(....).).)))	29.1 °C	-11.6 kcal/mol
ATGCTGAAAAGCAT (((((....)))))	50.8 °C	-18.6 kcal/mol
GCGTTCGAAAGAAGGCGC ((((((....)))..)))	55.6 °C	-33.6 kcal/mol
GCTCTGCGAAAGCAGTGC ((.((((....)))).))	62 °C	-16.7 kcal/mol
GCCGCATCGAAAGATGGC (((..(((....))))))	46.9 °C	-11.4 kcal/mol
GATCACGCGGTGATC ((((((...))))))	59.2 °C	-40.2 kcal/mol
GTAATCGGAAACGACTAC (((.(((....))).)))	34.3 °C	-19.5 kcal/mol
GCGCGAGGAAACTTGCGC ((((.((....)).))))	65.6 °C	-38.1 kcal/mol
GTACTTCGAAAGAATTAC (((.(((....))).)))	32.2 °C	-18.6 kcal/mol
GTCTAAGGAAACTTGGAC (((.(((....))).)))	40.2 °C	-21.9 kcal/mol
GCTCTTACGAAAGTAAGC (((..(((....))))))	34.7 °C	-9.83 kcal/mol
GATCTCTTTGAGATC ((((((...))))))	55.8 °C	-32.1 kcal/mol
GTAGCTGGAAACGGTTAC (((.(.(....).).)))	28.9 °C	-18.7 kcal/mol
GCAGAGCGAAAGCACTGC ((((.((....)).))))	67.4 °C	-34 kcal/mol
GCCTTGCGAAAGCATTGC ((..(((....)))..))	48.2 °C	-11.4 kcal/mol
GGCGCTCGAAAGAGGCC (((.(((....))))))	57.5 °C	-40.1 kcal/mol
GCCGGTGGAAACACTGGC (((.(((....))).)))	60 °C	-41.5 kcal/mol
CGTACGGAAACGTTGACG ((((((....)))..)))	36.3 °C	-16.5 kcal/mol
CGACTCGGAAACGAATCG (((.(((....))).)))	41.9 °C	-33.6 kcal/mol
GTGGGGGGAAACCTCCAC ((((.((....)).))))	54.5 °C	-44.1 kcal/mol
GGGGACGAAAGTCGACCC ((((((....)))..)))	48.9 °C	-18.3 kcal/mol
GGCCTGGGAAACCAAGCC (((.(((....))).)))	45.4 °C	-30.1 kcal/mol

Sequence	Tm [1]	folding enthalpy [2]
GTCTGTCGAAAGACGAC (((.(((....))))))	51.5 °C	-28.6 kcal/mol
GAATTTGGAAACAAATTC (((((((....)))))))	52 °C	-45.1 kcal/mol
GTCAGGCGAAAGCCGAC (((.(((....))))))	60.6 °C	-16.5 kcal/mol
GATCATCCAGATGATC ((((((....))))))	50.3 °C	-37.5 kcal/mol
GATCTTAAAGAAGATC ((((((....))))))	34.8 °C	-16.8 kcal/mol
GGCCGGGGAAACCCGGTC (.(((((....))))).)	67.9 °C	-24.6 kcal/mol
GAGGTTACGAAAGTACTC (((..(((....))))))	27.9 °C	-14.3 kcal/mol
GGACCTCGAAAGAGTCC (((.(((....))))))	49.8 °C	-32.7 kcal/mol
GAAAGCGAAAGCTTTC ((((((....))))))	64.7 °C	-34.9 kcal/mol
GATCTCCGAGAGATC ((((((...))))))	51 °C	-35.2 kcal/mol
GGCTCTACGAAAGTAGCC (((..(((....))))))	40.1 °C	-17.1 kcal/mol
GATGGGGCGAAAGCCATC (((..(((....))))))	38.1 °C	-12 kcal/mol
GATCGATATCTCGATC ((((((....))))))	51 °C	-36 kcal/mol
GCGAAACGAAAGTTCCGC (((.(((....))).)))	52.5 °C	-38.2 kcal/mol
CGTGACGGAAACGTAACG (((.(((....))).)))	50.3 °C	-37.4 kcal/mol
GAACGGAAACGTTC (((((....)))))	55.2 °C	-31.7 kcal/mol
GCAAGCCGAAAGGCGTGC (((.(((....))).)))	68.7 °C	-18.9 kcal/mol
GCCGACGAAAGTCTTGGC ((((((....)))..)))	48.1 °C	-23.2 kcal/mol
GTTACCGAAAGGTAAAAC ((((((....)))..)))	34.7 °C	-13.2 kcal/mol
GACGGTGGAAACACCATC ((.((((....)))).))	36.5 °C	-16.2 kcal/mol
GCGATGCGAAAGCGTTGC ((.(.((....)).).))	57.2 °C	-25.9 kcal/mol
GGATAGGGAAACTTATCC (((((.(....).)))))	35.7 °C	-30.3 kcal/mol
GACCCACGAAAGTGAGTC (((.(((....))).)))	51.2 °C	-31.2 kcal/mol

— the array DNA melting data of Ke et al. (doi:10.1101/2024.01.08.574731)
